High-throughput results: PubChem BioAssay, several laboratories
Scp1 inh – inhibitors of human Scp-1 phosphatase; Recombinant Scp1, phosphopeptide, malachite green phosphate absorbance; 340,000 compounds, 0.88% hits; Q9GZU7; inhibition, % at 20 µM;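 active means inhibition above about 50% at 20 µM, limit read from the data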;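 further: plate controls were DMSO wells with enzyme for no effect and wells lacking enzyme for full effect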
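Test system: SCP-1 phosphatase catalytic domain, residues 76-261; measured by: colorimetric phosphate reagent with accelerator and stabiliser, absorbance at 630 nm; timing: enzyme reaction 45 min at room temperature, colour 5 min, stabilisation 30 min; also added: Phosphorylated 17-residue peptide substrate; compound dosing: one concentration, 20 µM, with 1.0% DMSO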
STEP block – STEP (human) phosphatase inhibition. recombinant STEP, OMFP fluorogenic substrate, fluorescence. 360,000 compounds, 0.25% hits. inhibition, % at 20 µM;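 active means inhibition at 20 µM, scaled per plate between control wells, above about 37%, limit read from the data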;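 further: 0% = DMSO with enzyme and substrate and 100% = substrate only without enzyme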
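Assay system: isolated STEP enzyme. Buffer or medium: pH 6.0 Bis-Tris with DTT and Tween 20. Also added: fluorogenic phosphatase substrate OMFP at 25 µM final. Dosing: 20 µM, 1% DMSO. Timing: 20 min reaction, room temperature, in the dark. Measured by: fluorescence intensity, excitation 480 nm, emission 540 nm. Evaluation: normalized % inhibition.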
LMPTP block – blocks human LMPTP phosphatase | P24666 | AID 651560 | inhibition, % at 20 µM | recombinant LMPTP-A, OMFP fluorogenic substrate, fluorescence intensity | 360,000 compounds, 0.22% hits;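 active means compounds that cut the enzyme signal by at least half of the control window in the single-dose screen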;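 further: plate controls were DMSO wells with enzyme plus substrate for no effect and substrate without enzyme for full effect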
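Material: LMPTP-A; amount: 0.625 nM enzyme; doses: single 20 µM dose; times: reaction 50 min, room temperature, dark; technique: fluorescence intensity of OMFP turnover product; benchmarks: no-enzyme and uninhibited controls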
GRK2 inh – inhibitors of human GRK2 displacing RNA aptamer. P25098. bead flow cytometry, FAM-aptamer displacement from GRK2. inhibition of aptamer binding, % at 10 µM. 330,000 compounds, 0.59% hits. AID 488847;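 active means inhibition of aptamer binding above 40%, roughly 3 SD of noise, on plates passing a quality check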;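 further: median bead fluorescence of bound FAM aptamer so fluorescent compounds give negative values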
DNMT1 block – DNMT1 (human) enzyme inhibition | AID 588458 | DNMT1 molecular beacon, Hinp1I cleavage, fluorescence | inhibition (reported as % activation of signal), % at 10 µM | 360,000 compounds, 0.83% hits; in the data active means inhibition above about 50%
SUMO1-SIM PPI – alters human SUMO1 binding to SIM partners. SUMO1 binding to a labelled peptide, TR-FRET, 1 h. 360,000 compounds, 0.33% hits. inhibition, % at 20 µM; in the data active means inhibition above about 37%
GRK2 CP1 – confirmation of human GRK2 inhibitors displacing RNA aptamer. aptamer displacement, % at 10 µM. 2,000 compounds, 4% hits. shares compounds with GRK2 inh. bead-bound GRK2, FAM-aptamer displacement, flow cytometry;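 active means aptamer displacement above 40%, near three times the noise of non-fluorescent compounds, on plates passing quality checks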;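 further: negative values mostly reflect intrinsic compound fluorescence rather than true enhancement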
FAM quench CP1 – counter-screen for GRK2 aptamer inhibitors: fluorescent aptamer quenchers | shares compounds with GRK2 inh | Carboxyfluorescein RNA aptamer on beads, flow cytometry quenching; hits give low values | fluorescence response (% of DMSO), % at 10 µM | 2,000 tested, under 10 active | AID 504580;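 active means compounds that quench the bead-bound fluorescent RNA probe, cutting fluorescence to under half of the solvent control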;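 further: counterscreen run without GRK2 so only probe quenching by compound is measured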
* = called active by the depositor; . = no result shown. In the library only some 2.1% were active in any assay of this set; here they are far more common.

SMILES	Scp1 inh	STEP block	LMPTP block	GRK2 inh	DNMT1 block	SUMO1-SIM PPI	GRK2 CP1	FAM quench CP1
CC(=C\c1ccccc1)/C=C1/SC(=S)N(CCCC(=O)O)C1=O	-12	1	4	0	7	3	.	.
COc1ccc(Cl)cc1C(=O)n1nc(C)cc1C	0	-1	1	0	-1	-3	.	.
Cc1ccc(S(=O)(=O)N(C)CC(=O)O/N=C(\N)c2ccccn2)cc1	-13	3	-3	100*	2	-1	1	102
CC(C)(C)NC(=O)COc1ccc2oc3c(c2c1)CCCC3	2	-5	0	2	2	20	.	.
Cc1cccc2cc(C#N)c(SCC(=O)N3CC(=O)Nc4ccccc43)nc12	-2	-4	2	57*	-7	1	1	100
O=C(COC(=O)CNC(=O)c1ccccc1)NCCNC(=O)COC(=O)CNC(=O)c1ccccc1	-6	-1	0	1	0	3	.	.
Nc1c2c(=O)oc(-c3ccccc3)cc2nn1-c1ccccc1	-5	-7	2	1	-3	-12	.	.
C/C(Cc1ccccc1)=N\NC(=O)CNC(=O)c1ccc(Br)cc1	1	-1	0	78*	5	-1	-13	89
Cn1nccc1C(=O)Nc1ccc2c(c1)OCCO2	-4	-2	0	100*	-1	-6	3	95
Cn1c(N2CCN(C(=O)Nc3ccc(C(F)(F)F)cc3)CC2)nc2ccccc21	5	0	0	3	1	-2	-1	97
C#CCCc1ccccc1/C=[N+](/C)[O-]	2	3	1	0	-5	-26	.	.
CCn1c(CSc2nnc(-c3ccc4c(c3)OCO4)o2)nc2cc(S(=O)(=O)N(C)C)ccc21	-1	-1	3	43*	-2	0	-2	105
CC1(C(=O)NCCC(F)(F)F)Cc2c(-c3cccc(C(F)(F)F)c3)ccnc2O1 (stereo not given)	.	1	-1	.	5	3	.	.
CCOC(=O)C(Cc1ccc(NC(C)=O)cc1)N1C(=O)c2ccccc2C1=O (stereo not given)	-5	4	0	0	5	-4	.	.
CCC(C(=O)NCC1CCCO1)N(Cc1ccc(F)cc1)C(=O)CNS(=O)(=O)c1ccccc1 (stereo not given)	-7	-1	0	78*	1	2	-3	106
CN(C)c1ccc(S(=O)(=O)N2CCCCC2)cc1NC(=O)C1=COCCO1	-2	2	0	2	0	35	.	.
COc1ccc(CCC(C)N(C)Cc2ccccc2)cc1 (stereo not given)	-4	-6	-3	37	0	7	0	93
Cc1ccc2oc(=O)c3cnn(CC(=O)NCCc4ccsc4)c3c2c1	-7	1	0	61*	0	-2	5	102
CC(=O)N/C(=N/c1nc(C)cc(C)n1)Nc1cccc(C)c1C	-9	-2	0	17	-1	-3	0	98
O=C(CN1C(=O)NC2(CCCC2)C1=O)OCc1ccc(Cl)cc1Cl	-8	-1	0	1	1	3	.	.
CCC(=O)Nc1c(C#N)c2nc3ccccc3nc2n1-c1ccccc1C	-5	2	0	2	-20	-17	.	.
CCN1CCN(CC(=O)Nc2cc(C(F)(F)F)ccc2OCCOC)CC1	-9	1	-2	3	-1	2	.	.
Cc1cccc(-n2c(N)c(C(=O)NCCN3CCOCC3)c3nc4ccccc4nc32)c1	-3	.	.	100*	.	.	1	95
Nc1ccccc1C(=O)NC(=O)Nc1ccc(Oc2ncc(Br)cn2)c(Cl)c1	-3	-3	2	.	10	1	.	.
Cc1cc(NC(=O)c2ccc(C)o2)no1	-4	-2	-2	3	3	-3	.	.
CC(O)c1cccc(NC(=O)C2CCCCC2)c1 (stereo not given)	-4	-1	-2	53*	-2	1	0	102
